{
  "source": "ChEMBL document CHEMBL1250434",
  "about": "“A novel achiral seco-cyclopropylpyrido[e]indolone (CPyI) analog of CC-1065 and the duocarmycins: synthesis, DNA interactions, in vivo anticancer and anti-parasitic evaluation” (Bioorg Med Chem, 2010)",
  "key": {"L1210": {"tested_on": "L1210", "assay": "Cytotoxicity against mouse L1210 cells after 3 days by MTT assay", "type": "functional, cell-based", "details": "L1210, 72 h", "procedure,_shortened": "(§1)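 Murine tumour cells under continuous drug exposure for 3 days. Growth inhibition measured by MTT assay. IC50 is the concentration inhibiting growth by 50%.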"}, "[1]": {"assay": "Cytotoxicity against mouse B16F0 cells after 3 days by MTT assay", "type": "functional, cell-based", "details": "B16F0, 72 h", "procedure,_shortened": "as §1"}},
  "data": [
    {"compound": "COc1cc2cc(C(=O)Nc3cc(O)c4ccccc4c3CCCl)[nH]c2c(OC)c1OC", "values": [
      {"measurement": "IC50", "setting": "L1210", "value": 180, "unit": "nM"},
      {"measurement": "IC50", "setting": "[1]", "value": 150, "unit": "nM"}
    ]}
  ]
}
